Reference: ChEMBL document CHEMBL4321805, “A Conformational Restriction Strategy for the Identification of a Highly Selective Pyrimido-pyrrolo-oxazine mTOR Inhibitor” (J Med Chem, 2019)

What was measured:
Homo sapiens = species on record: Homo sapiens; assay: Selectivity ratio of Kd for binding affinity to human wild-type partial length PI3Kalpha (R108 to N1068 residues) expressed in mammalian expression system to Kd for binding affinity to wild-type human partial length mTOR (L1382 to W2549 residues) expressed in mammalian expression system
In short: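 Ratio of Kd values from the DNA-tagged kinase competition binding assay (qPCR read-out, 11-point 3-fold dilution from 30 μM, Hill fit with slope −1, duplicates): PI3Kα Kd divided by mTOR Kd.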

[1] = target: Phosphatidylinositol 4,5-bisphosphate 3-kinase catalytic subunit alpha isoform (Homo sapiens, UniProt P42336); assay: Binding affinity to human wild-type partial length PI3Kalpha (R108 to N1068 residues) expressed in mammalian expression system by kinome scan assay
Phosphatidylinositol 4,5-bisphosphate 3-kinase catalytic subunit alpha isoform, sequence (P42336 whole entry, the tested form may be a part, canonical isoform): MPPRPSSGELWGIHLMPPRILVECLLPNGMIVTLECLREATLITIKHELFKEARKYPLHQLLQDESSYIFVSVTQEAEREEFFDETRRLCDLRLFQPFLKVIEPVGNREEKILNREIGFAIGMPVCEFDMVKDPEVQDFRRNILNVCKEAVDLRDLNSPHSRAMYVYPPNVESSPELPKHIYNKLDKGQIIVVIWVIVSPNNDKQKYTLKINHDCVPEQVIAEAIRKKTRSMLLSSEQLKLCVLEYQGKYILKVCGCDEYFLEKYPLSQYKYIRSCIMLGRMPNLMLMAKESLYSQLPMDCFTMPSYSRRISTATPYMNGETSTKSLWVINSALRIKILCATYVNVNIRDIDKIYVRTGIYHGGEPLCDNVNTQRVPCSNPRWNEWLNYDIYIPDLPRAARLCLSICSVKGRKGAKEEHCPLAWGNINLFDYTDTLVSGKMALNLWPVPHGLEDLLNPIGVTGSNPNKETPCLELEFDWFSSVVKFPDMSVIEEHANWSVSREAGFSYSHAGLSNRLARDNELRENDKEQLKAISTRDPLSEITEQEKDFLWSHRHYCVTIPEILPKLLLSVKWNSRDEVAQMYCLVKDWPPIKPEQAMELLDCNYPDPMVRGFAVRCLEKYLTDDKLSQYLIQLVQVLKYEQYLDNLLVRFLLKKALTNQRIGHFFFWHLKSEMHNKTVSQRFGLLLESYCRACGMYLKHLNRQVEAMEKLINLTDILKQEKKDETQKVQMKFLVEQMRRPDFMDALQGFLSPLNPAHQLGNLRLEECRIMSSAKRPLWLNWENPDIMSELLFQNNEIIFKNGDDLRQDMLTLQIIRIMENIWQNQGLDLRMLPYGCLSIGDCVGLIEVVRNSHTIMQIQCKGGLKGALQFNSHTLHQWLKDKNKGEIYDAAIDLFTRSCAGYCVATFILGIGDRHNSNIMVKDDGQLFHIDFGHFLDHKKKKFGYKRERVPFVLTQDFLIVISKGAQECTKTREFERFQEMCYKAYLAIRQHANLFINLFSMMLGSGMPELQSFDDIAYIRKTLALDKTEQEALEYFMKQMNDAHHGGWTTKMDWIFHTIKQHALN
In short: (§1)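 DNA-tagged kinases competed against immobilized ligand with an 11-point 3-fold serial dilution starting from 30 μM. Kinase bound measured by qPCR of the DNA tags. Kd from standard dose–response curves with the Hill equation (Hill slope −1); mean of duplicate experiments.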

[2] = target: T1, Phosphatidylinositol 4,5-bisphosphate 3-kinase catalytic subunit delta isoform (Homo sapiens, UniProt O00329); assay: Binding affinity to human wild-type partial length PI3Kdelta (R108 to Q1044 residues) expressed in mammalian expression system by kinome scan assay; in short: as §1
T1 sequence (O00329 whole entry): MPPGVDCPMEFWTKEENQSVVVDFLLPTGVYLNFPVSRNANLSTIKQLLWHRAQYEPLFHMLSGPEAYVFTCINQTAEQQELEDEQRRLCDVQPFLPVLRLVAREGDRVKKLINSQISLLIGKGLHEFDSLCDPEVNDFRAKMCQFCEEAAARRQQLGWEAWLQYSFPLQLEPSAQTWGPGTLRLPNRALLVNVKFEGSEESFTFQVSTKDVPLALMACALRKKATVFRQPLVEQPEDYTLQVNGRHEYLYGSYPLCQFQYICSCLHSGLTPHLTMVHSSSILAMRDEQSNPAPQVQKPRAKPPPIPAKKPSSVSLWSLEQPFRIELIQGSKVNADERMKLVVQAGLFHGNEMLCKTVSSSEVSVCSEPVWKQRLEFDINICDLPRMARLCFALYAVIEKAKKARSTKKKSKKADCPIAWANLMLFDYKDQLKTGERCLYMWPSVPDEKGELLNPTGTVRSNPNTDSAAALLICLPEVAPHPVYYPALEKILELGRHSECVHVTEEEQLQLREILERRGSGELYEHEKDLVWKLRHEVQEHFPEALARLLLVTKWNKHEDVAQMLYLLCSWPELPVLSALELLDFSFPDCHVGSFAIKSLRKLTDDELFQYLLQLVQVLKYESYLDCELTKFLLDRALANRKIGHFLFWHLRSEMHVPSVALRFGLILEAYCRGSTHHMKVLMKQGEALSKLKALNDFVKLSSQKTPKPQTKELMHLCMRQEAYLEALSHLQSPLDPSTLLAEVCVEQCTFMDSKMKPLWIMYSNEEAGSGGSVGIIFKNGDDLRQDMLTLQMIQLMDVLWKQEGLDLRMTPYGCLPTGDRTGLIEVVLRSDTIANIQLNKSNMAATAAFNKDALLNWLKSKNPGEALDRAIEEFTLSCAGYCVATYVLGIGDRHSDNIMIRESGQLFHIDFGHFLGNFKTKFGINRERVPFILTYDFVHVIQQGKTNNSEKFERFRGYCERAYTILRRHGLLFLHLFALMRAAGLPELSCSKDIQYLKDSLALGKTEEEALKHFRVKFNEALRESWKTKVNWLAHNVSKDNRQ

[3] = target: Phosphatidylinositol 4,5-bisphosphate 3-kinase catalytic subunit gamma isoform (Homo sapiens, UniProt P48736); assay: Binding affinity to human wild-type partial length PI3Kgamma (S144 to A1102 residues) expressed in mammalian expression system by kinome scan assay; in short: as §1
Phosphatidylinositol 4,5-bisphosphate 3-kinase catalytic subunit gamma isoform, sequence (P48736 whole entry, the tested form may be a part, canonical isoform): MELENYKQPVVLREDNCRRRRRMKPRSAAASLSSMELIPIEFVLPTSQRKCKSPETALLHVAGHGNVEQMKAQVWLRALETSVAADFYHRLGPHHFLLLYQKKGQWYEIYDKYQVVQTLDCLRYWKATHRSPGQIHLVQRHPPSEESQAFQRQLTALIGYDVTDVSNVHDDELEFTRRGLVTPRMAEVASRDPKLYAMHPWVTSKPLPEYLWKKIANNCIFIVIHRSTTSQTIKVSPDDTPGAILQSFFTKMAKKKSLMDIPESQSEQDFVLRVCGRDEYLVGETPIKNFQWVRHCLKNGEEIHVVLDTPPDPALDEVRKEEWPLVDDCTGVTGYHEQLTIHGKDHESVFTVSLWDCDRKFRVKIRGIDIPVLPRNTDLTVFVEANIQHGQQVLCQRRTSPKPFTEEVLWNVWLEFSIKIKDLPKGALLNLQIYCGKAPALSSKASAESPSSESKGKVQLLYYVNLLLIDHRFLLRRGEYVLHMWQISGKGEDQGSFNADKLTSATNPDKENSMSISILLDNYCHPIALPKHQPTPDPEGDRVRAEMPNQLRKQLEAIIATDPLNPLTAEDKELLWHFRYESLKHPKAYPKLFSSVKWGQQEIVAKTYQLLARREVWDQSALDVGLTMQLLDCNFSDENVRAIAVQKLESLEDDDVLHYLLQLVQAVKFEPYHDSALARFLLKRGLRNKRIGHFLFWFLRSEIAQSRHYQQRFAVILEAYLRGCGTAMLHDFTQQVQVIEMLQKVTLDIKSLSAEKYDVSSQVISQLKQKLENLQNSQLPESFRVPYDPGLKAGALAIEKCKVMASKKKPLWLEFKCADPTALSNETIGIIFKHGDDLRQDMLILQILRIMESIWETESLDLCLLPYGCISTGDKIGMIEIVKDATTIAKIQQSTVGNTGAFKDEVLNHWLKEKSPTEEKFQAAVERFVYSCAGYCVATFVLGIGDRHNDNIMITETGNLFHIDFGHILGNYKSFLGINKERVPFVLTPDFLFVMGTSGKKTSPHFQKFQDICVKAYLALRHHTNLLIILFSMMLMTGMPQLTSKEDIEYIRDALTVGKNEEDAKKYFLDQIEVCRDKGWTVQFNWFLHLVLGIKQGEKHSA

[4] = target: Serine/threonine-protein kinase mTOR (Homo sapiens, UniProt P42345); assay: Binding affinity to wild-type human partial length mTOR (L1382 to W2549 residues) expressed in mammalian expression system by kinome scan assay; in short: as §1
[5] = target: PI3-kinase p110-alpha/p85-alpha (Homo sapiens, UniProt P42336); assay: Inhibition of alexa fluor 647-labeled kinase tracer 314 binding to recombinant human full-length N-terminal His6-tagged p110alpha/p85alpha expressed in baculovirus expression system by TR-FRET assay
PI3-kinase p110-alpha/p85-alpha, sequence (P27986 whole entry): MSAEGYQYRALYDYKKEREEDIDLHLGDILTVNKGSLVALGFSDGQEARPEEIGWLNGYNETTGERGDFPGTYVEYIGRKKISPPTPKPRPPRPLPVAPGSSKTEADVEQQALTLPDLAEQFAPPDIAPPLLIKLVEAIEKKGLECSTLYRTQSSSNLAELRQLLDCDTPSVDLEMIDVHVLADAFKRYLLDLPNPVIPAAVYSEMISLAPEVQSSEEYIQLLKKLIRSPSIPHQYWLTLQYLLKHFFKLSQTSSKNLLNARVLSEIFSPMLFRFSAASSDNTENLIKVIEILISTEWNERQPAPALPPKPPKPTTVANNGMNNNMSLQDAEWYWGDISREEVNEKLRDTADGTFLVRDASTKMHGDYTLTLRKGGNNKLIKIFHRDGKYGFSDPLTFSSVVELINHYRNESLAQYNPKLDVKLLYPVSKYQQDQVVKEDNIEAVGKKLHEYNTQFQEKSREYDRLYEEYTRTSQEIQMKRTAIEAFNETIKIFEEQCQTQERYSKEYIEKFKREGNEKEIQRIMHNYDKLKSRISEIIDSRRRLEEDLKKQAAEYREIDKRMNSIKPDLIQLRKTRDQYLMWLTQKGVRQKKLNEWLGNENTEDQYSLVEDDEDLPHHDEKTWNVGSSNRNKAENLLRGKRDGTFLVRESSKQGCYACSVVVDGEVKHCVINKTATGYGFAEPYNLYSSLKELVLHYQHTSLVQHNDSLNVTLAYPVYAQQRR
PI3-kinase p110-alpha/p85-alpha, sequence (P42336 whole entry): as the sequence (P42336 whole entry, the tested form may be a part, canonical isoform) above

CYP1A1 = target: T2, CYP1A1 (Homo sapiens, UniProt P04798); assay: Substrate activity at recombinant human CYP1A1 expressed in baculovirus infected insect cells assessed as parent compound remaining at 1 uM incubated for 60 mins in absence of NADP+-regenerating system by LC-MS analysis; format: ADME; details: read-out: Stability
T2 sequence (P04798 whole entry): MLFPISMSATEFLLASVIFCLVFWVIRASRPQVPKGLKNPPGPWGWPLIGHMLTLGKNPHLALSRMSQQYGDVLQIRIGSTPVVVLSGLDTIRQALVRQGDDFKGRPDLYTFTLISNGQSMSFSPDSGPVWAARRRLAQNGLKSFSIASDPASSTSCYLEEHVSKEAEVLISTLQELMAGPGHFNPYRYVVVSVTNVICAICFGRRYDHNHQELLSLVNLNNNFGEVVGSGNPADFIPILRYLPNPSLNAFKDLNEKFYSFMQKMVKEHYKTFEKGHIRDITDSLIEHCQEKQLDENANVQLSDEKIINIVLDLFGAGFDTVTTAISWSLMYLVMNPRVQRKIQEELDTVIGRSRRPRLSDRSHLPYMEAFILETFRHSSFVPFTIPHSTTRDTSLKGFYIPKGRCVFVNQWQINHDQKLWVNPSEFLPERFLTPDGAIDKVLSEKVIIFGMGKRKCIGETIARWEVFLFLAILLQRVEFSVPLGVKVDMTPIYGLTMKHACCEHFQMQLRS
In short: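 Baculovirus/insect-cell Supersomes, each expressing a single human CYP, at 25 pmol/mL. Compound at 1 μM (0.25% DMSO), 37 °C, 60 min. Reactions run with a NADP+-regenerating cofactor mix or, as negative control, without cofactors and glucose-6-phosphate dehydrogenase. Stopped with ACN containing internal standard. Duplicates; % remaining from absolute amounts.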

mTORC2 = mTORC2 (Homo sapiens, UniProt P42345); assay: Inhibition of mTORC2 in human A2058 cells assessed as reduction in PKB phosphorylation at S473 residues incubated for 1 hr by Western blot analysis; format: cell-based
In short: (§2)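 In-cell Western assay. A2058 cells (2 × 10^4/well) grown 24 h at 37 °C, 5% CO2, then exposed 1 h to inhibitor or DMSO. Cells fixed in 4% PFA, blocked, and stained for the phospho-protein with α-tubulin as internal standard; infrared fluorescence read-out. Signals normalized to tubulin and to DMSO controls to derive IC50.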

mTORC1 = mTORC1 (Homo sapiens, UniProt P42345); assay: Inhibition of mTORC1 in human A2058 cells assessed as reduction in ribosomal protein S6 phosphorylation at Ser235/236 residues incubated for 1 hr by Western blot analysis; format: cell-based; in short: as §2
[6] = target: Phosphatidylinositol 3-kinase catalytic subunit type 3 (Homo sapiens, UniProt Q8NEB9); assay: Binding affinity to human wild-type partial length VPS34 (S282 to H879 residues) expressed in mammalian expression system by kinome scan assay; in short: as §1
Phosphatidylinositol 3-kinase catalytic subunit type 3, sequence (Q8NEB9 whole entry, the tested form may be a part): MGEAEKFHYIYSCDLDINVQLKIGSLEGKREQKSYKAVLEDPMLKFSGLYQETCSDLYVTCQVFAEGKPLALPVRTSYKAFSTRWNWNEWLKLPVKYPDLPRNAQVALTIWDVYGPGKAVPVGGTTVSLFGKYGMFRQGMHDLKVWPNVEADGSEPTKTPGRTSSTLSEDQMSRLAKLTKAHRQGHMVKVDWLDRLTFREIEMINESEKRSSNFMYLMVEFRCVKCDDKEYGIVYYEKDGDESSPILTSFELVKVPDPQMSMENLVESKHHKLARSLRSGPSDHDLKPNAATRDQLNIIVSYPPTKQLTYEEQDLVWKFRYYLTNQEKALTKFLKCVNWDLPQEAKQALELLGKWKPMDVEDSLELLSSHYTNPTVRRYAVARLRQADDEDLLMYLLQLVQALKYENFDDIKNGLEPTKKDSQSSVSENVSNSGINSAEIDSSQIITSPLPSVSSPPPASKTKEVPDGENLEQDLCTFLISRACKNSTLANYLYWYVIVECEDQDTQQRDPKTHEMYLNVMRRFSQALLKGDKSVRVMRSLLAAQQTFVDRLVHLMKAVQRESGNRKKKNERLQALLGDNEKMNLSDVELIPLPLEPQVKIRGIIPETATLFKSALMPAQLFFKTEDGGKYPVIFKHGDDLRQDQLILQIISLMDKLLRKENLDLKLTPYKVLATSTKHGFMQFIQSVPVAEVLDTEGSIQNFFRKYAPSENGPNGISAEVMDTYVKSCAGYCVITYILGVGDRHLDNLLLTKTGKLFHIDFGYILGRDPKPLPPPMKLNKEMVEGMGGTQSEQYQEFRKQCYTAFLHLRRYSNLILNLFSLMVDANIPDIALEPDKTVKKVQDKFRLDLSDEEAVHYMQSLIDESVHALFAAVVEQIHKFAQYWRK

Selectivity ratio (Homo sapiens)	Kd [1]	Kd [2]	Kd [3]	Kd [4]	Ki [5]	remaining at 1 h, 1 µM (CYP1A1)	IC50 (mTORC2)	IC50 (mTORC1)	Kd [6]	SMILES
17.9	610 nM	6200 nM	8700 nM	34 nM	2150 nM	109%	133 nM	61 nM	2100 nM	C[C@@H]1COCCN1c1nc(-c2ccc(N)nc2)nc2c1C[C@@H]1COCCN21
457	1600 nM	12000 nM	11000 nM	3.5 nM	1690 nM	96%	94 nM	60 nM	3200 nM	C[C@@H]1COCCN1c1nc(-c2cnc(N)cn2)nc2c1C[C@@H]1COCCN21
8.6	120 nM	1900 nM	1800 nM	14 nM	536 nM	93%	77 nM	55 nM	980 nM	C[C@@H]1COCCN1c1nc(-c2cnc(N)nc2)nc2c1C[C@@H]1COCCN21
